According to publication PMC8049015 (Journal of Clinical Pharmacology, 2020):
Where two headings read alike, the source gives them in different places. Marks after values point to notes of the source that are not given here.

Columns and labels:
[1] = system: subjects with moderate to severe atopic dermatitis; assay: Phase 2b dose‐ranging study, observed efficacy in week 16; assay type: in vivo, human; settings: week 16, NRI
[2] = system: subjects with moderate to severe atopic dermatitis; assay: Exposure‐response logistic regression models; assay type: in vivo, human; settings: logit scale; week 16, NRI; estimate
How it was run: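 Week-16 EASI-75, EASI-90 and IGA 0/1 responses from 167 phase 2b adults were each fitted by logistic regression with an Emax link, with estimates on the logit scale. The exposure was individual steady-state Cavg from empirical Bayesian population-PK parameters. Drug effect was tested by likelihood ratio at P < .01. Covariates were selected stepwise (entry P < .01, removal P < .001). Models were chosen by AIC, fit and precision.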

[3] = assay type: in vivo, human; settings: steady state, median (5th to 95th percentiles), model‐predicted
How it was run: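 Plasma exposures at steady state over a dosing interval (median, 5th–95th percentiles) were predicted by a 2-compartment population-PK model for the oral extended-release once-daily regimens. Absorption was mixed zero- and first-order with a lag time. Sparse samples from weeks 2 and 4 (predose) and weeks 8, 12 and 16 (any time) were assayed by validated LC-MS.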

[4] = system: subjects with moderate to severe atopic dermatitis; settings: week 16, placebo 23%, cited from earlier work
[5] = cited from earlier work
[6] = system: subjects with moderate to severe RA; settings: cited from earlier work
[7] = 7.5, 15, 30 mg once daily, 16 weeks; cited from earlier work
[8] = system: moderate to severe atopic dermatitis; settings: phase 3 studies; cited from earlier work
[9] = 15 mg once daily extended‐release

Compound: CC[C@@H]1CN(C(=O)NCC(F)(F)F)C[C@@H]1c1cnc2cnc3[nH]ccc3n12 [upadacitinib]
- Observed percentage of subjects achieving EASI‐75 ([1]; 7.5 mg once daily): [29] %
- Observed percentage of subjects achieving EASI‐90 ([1]; 7.5 mg once daily): [14] %
- Observed percentage of subjects achieving IGA 0/1 ([1]; 7.5 mg once daily): [14] %
- Observed percentage of subjects achieving EASI‐90 ([1]; 15 mg once daily): [26] %
- Observed percentage of subjects achieving IGA 0/1 ([1]; 15 mg once daily): [31] %
- Observed percentage of subjects achieving EASI‐90 ([1]; 30 mg once daily): [50] %
- Observed percentage of subjects achieving IGA 0/1 ([1]; 30 mg once daily): [50] %
- Emax, probability of achieving EASI‐75 [2]: 5.35 (17% ^a )
- Emax, probability of achieving EASI‐90 [2]: 6.2 (13% ^a )
- Emax, probability of achieving IGA 0/1 [2]: 5.78 (12% ^a )
- Cmin ([3]; 7.5 mg once daily extended‐release): 2.0 (0.56‐6.2) ng/mL
- Cmax [3, 9]: 41.2 (27.7‐65.8) ng/mL
- Cmin [3, 9]: 2.7 (1.2‐11.3) ng/mL
- Cmin ([3]; 30 mg once daily extended‐release): 6.6 (2.1‐22.1) ng/mL
- Mean improvement in EASI from baseline ([4]; 7.5 mg once daily): 39%
- Mean improvement in EASI from baseline ([4]; 15 mg once daily): 62%
- Mean improvement in EASI from baseline ([4]; 30 mg once daily): 74%
- Oral bioavailability of the extended‐release tablet relative to the same dose of the immediate‐release formulation [5]: 76%
- Dose proportionality of plasma exposure ([5]; over the evaluated dose range across clinical studies): approximately dose proportional
- Accumulation with repeated dosing ([5]; twice daily immediate‐release or once daily extended‐release): no significant accumulation
- Estimated increase in the percentage of subjects achieving ACR 20/50/70 responses or DAS‐28 low disease activity and clinical remission, 30 mg once daily compared with 15 mg once daily exposures [6]: < 5%
- Dose relationship for serious infections or overall incidence of adverse events [7]: no dose relationship was observed
- Dose‐limiting safety events [7]: No dose‐limiting safety events were observed

Compound: dupilumab
- Patients who achieved no or almost no disease activity [8]: < 40%
